ChEMBL document CHEMBL1268838, “The synthesis and biologic evaluation of anti-platelet and cytotoxic β-nitrostyrenes” (Bioorg Med Chem, 2010)

What was measured:
HBL-100 [1] = assay: Cytotoxicity against human HBL100 cells after 72 hrs by MTT assay; assay type: functional, cell-based; conditions: HBL-100, 72 h
How it was run: (§1)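 MDA-MB-231 breast cancer or HBL-100 non-malignant breast epithelial cells: freshly trypsinized cells seeded at 8000 per well, with compound added from DMSO-diluted stock. After 72 h, attached cells were given MTT (0.5 mg/mL, 1 h) and solubilized in DMSO.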

[2] = Antiaggregatory activity in human platelets assessed as inhibition of collagen-induced platelet aggregation preincubated for 3 mins before collagen challenge by turbidimetry analysis; assay type: functional, cell-based
How it was run: (§2)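 Washed platelets from ACD-anticoagulated blood of drug-free healthy volunteers, resuspended at 3 × 10⁸/ml in Tyrode's solution with Ca²⁺ 2 mM, glucose 11.1 mM and BSA 3.5 mg/ml. Platelets were stirred at 1200 rpm and 37 °C for 3 min with DMSO (0.5%, vehicle) or compound, then the inducer was added. Aggregation was read by light-transmission aggregometry. IC50 is the mean of two independent experiments (TPA lines n = 3).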

[3] = Antiaggregatory activity in human platelets assessed as inhibition of thrombin-induced platelet aggregation preincubated for 3 mins before thrombin challenge by turbidimetry analysis; assay type: functional, cell-based; how it was run: as §2
HBL-100 [4] = assay: Cytotoxicity against human HBL100 cells at 20 uM after 72 hrs by MTT assay; assay type: functional; conditions: HBL-100, 72 h
MDA-MB-231 [5] = assay: Cytotoxicity against human MDA-MB-231 cells at 20 uM after 72 hrs by MTT assay; assay type: functional; conditions: MDA-MB-231, 72 h
MDA-MB-231 [6] = assay: Cytotoxicity against human MDA-MB-231 cells after 72 hrs by MTT assay; assay type: functional, cell-based; conditions: MDA-MB-231, 72 h; how it was run: as §1

Structure (SMILES)	IC50 (HBL-100 [1]) [µM]	IC50 [2] [µM]	IC50 [3] [µM]	inhibition at 20 µM (HBL-100 [4]) [%]	inhibition at 20 µM (MDA-MB-231 [5]) [%]	IC50 (MDA-MB-231 [6]) [µM]
CCOc1cc(/C=C/[N+](=O)[O-])ccc1O	> 20	16.2	78.1	35.2	34.4	> 20
O=[N+]([O-])/C(O)=C/c1ccccc1	> 20	7.8	35.5	34.9	21.2	13.9
O=[N+]([O-])C(=Cc1ccccc1)[N+](=O)[O-]	> 20	3	5.7	34.2	–	9.9
COc1cc(/C=C/[N+](=O)[O-])ccc1OC(=O)c1cc(Cl)cc(Cl)c1	> 20	1.4	1.9	15.6	20	> 20
COc1cc(/C=C/[N+](=O)[O-])ccc1OC(=O)c1ccc(F)c(F)c1F	> 20	2.7	23	1.1	3.7	> 20
COc1cc(/C=C/[N+](=O)[O-])ccc1OC(=O)c1cc(F)c(F)c(F)c1	> 20	0.9	1.4	16.6	–	12.4
COc1cc(/C=C/[N+](=O)[O-])ccc1OC(=O)c1cc(OC)c(OC)c(OC)c1	> 20	1.1	1.1	47.4	–	13.9
CCOc1cc(/C=C/[N+](=O)[O-])ccc1OC(=O)c1ccccc1	11.6	1	1.2	–	–	15.3
COc1ccc(/C=C/[N+](=O)[O-])cc1OC(=O)c1ccccc1	< 10	0.8	1.9	79.8	–	7.7
CCOc1cc(/C=C(\C)[N+](=O)[O-])ccc1OC(=O)c1ccccc1	14.6	1.1	0.8	–	–	12.1
COc1ccc(/C=C(\C)[N+](=O)[O-])cc1OC(=O)c1ccccc1	7.3	1	2.9	–	–	6.6
COc1cc(/C=C/[N+](=O)[O-])ccc1OC(=O)c1ccccc1F	> 20	1.6	4.7	4.9	26.5	> 20
COc1cc(/C=C/[N+](=O)[O-])ccc1OC(=O)c1ccccc1Cl	> 20	0.6	1	8.2	7	> 20
COc1cc(/C=C/[N+](=O)[O-])ccc1OC(=O)c1ccccc1Br	> 20	2	5.4	10	8.3	> 20
COc1cc(/C=C/[N+](=O)[O-])ccc1OC(=O)c1ccccc1C(F)(F)F	> 20	1.3	2.5	2.4	20.4	> 20
COc1cc(/C=C/[N+](=O)[O-])ccc1OC(=O)c1ccccc1C	> 20	1.2	1.5	1.8	36.3	> 20
COc1cc(/C=C/[N+](=O)[O-])ccc1OC(=O)c1ccccc1OC	> 10	0.8	2.1	8.8	–	19.4
COc1cc(/C=C/[N+](=O)[O-])ccc1OC(=O)c1cccc(F)c1	> 20	1.4	2.6	38.2	44.9	> 20
COc1cc(/C=C/[N+](=O)[O-])ccc1OC(=O)c1cccc(Cl)c1	> 20	0.5	1.2	23.2	–	18.9
COc1cc(/C=C/[N+](=O)[O-])ccc1OC(=O)c1cccc(Br)c1	> 20	0.9	1.3	18.2	19.1	> 20
COc1cc(/C=C/[N+](=O)[O-])ccc1OC(=O)c1cccc(C(F)(F)F)c1	> 20	1.7	3.3	12.5	34.9	> 20
COc1cc(/C=C/[N+](=O)[O-])ccc1OC(=O)c1cccc(C)c1	4.1	0.9	1.7	–	–	13.4
COc1cccc(C(=O)Oc2ccc(/C=C/[N+](=O)[O-])cc2OC)c1	12.1	0.7	2.9	–	28.9	> 20

Structure (SMILES)	IC50 (HBL-100 [1]) [µM]	IC50 [2] [µM]	IC50 [3] [µM]	inhibition at 20 µM (HBL-100 [4]) [%]	inhibition at 20 µM (MDA-MB-231 [5]) [%]	IC50 (MDA-MB-231 [6]) [µM]
COc1cc(/C=C/[N+](=O)[O-])ccc1OC(=O)c1ccc(F)cc1	> 20	0.8	0.9	25.1	–	9.8
COc1cc(/C=C/[N+](=O)[O-])ccc1OC(=O)c1ccc(Cl)cc1	> 20	0.7	1.5	7.3	33.2	> 20
COc1cc(/C=C/[N+](=O)[O-])ccc1OC(=O)c1ccc(Br)cc1	> 20	0.6	1.2	6.3	9.1	> 20
COc1cc(/C=C/[N+](=O)[O-])ccc1OC(=O)c1ccc(C(F)(F)F)cc1	> 20	8.3	6.2	-7.3	-4.9	> 20
COc1cc(/C=C/[N+](=O)[O-])ccc1OC(=O)c1ccc(C)cc1	> 20	2	2.7	8	7.9	> 20
COc1ccc(C(=O)Oc2ccc(/C=C/[N+](=O)[O-])cc2OC)cc1	> 20	0.8	3.5	22.7	–	18.1
COc1cc(/C=C/[N+](=O)[O-])ccc1OC(=O)c1cccc(F)c1F	> 20	1.6	3.3	4.1	25.5	> 20
COc1cc(/C=C/[N+](=O)[O-])ccc1OC(=O)c1ccc(F)cc1F	> 20	2	3	16	18.5	> 20
COc1cc(/C=C/[N+](=O)[O-])ccc1OC(=O)c1ccc(F)c(F)c1	> 20	1.1	2.9	0.5	22.1	> 20
COc1cc(/C=C/[N+](=O)[O-])ccc1OC(=O)c1cc(F)cc(F)c1	> 20	1.4	3.4	19	24.7	> 20
COc1cc(/C=C/[N+](=O)[O-])ccc1OC(=O)c1ccc(Cl)cc1Cl	> 20	0.7	0.7	9.9	-0.1	> 20
COc1cc(/C=C/[N+](=O)[O-])ccc1OC(=O)c1ccc(Cl)c(Cl)c1	> 20	1.8	1	15.2	9.4	> 20
Cc1ccc(/C=C/[N+](=O)[O-])cc1	15	5.9	8.9	–	–	> 20
O=[N+]([O-])/C=C/c1ccc(Cl)cc1	15.7	3.5	7.5	–	36.6	> 20
COc1ccc(/C=C/[N+](=O)[O-])cc1	13	3.5	12.1	–	–	16.3
O=[N+]([O-])/C=C/c1ccc(O)cc1	16.3	18.4	45.1	–	38.3	> 20
COc1cc(/C=C/[N+](=O)[O-])ccc1O	–	16.4	66.5	–	–	–
COc1cc(/C=C/[N+](=O)[O-])ccc1OC(=O)c1ccccc1	> 20	1.1	2.7	0	–	13.1
COc1ccc(/C=C/[N+](=O)[O-])cc1O	12.8	7.2	28.5	–	–	18.9
COc1ccc(/C=C/[N+](=O)[O-])cc1OC	–	7.6	12.8	–	–	–
O=[N+]([O-])/C=C/c1ccc2c(c1)OCO2	> 20	7.2	14	39.2	–	14
O=[N+]([O-])/C=C/c1ccccc1 [(2-NITROVINYL)BENZENE]	–	4.9	17.8	–	–	–
